# Screening results: PubChem BioAssay, Broad Institute
# Rce1 inhib: inhibitors of yeast Ras-converting enzyme. AID 2563. 290,000 compounds, 0.27% hits. calls only. yeast membranes, quenched prenylated peptide cleavage fluorescence. Q03530;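 active means fall in fluorescence gain of 50% or more versus controls, with final raw signal at or below 3038400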;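 further: plate controls were neutral control wells for no effect and wells lacking membranes for full effect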
# Target sequence (Q03530 whole entry, looked up): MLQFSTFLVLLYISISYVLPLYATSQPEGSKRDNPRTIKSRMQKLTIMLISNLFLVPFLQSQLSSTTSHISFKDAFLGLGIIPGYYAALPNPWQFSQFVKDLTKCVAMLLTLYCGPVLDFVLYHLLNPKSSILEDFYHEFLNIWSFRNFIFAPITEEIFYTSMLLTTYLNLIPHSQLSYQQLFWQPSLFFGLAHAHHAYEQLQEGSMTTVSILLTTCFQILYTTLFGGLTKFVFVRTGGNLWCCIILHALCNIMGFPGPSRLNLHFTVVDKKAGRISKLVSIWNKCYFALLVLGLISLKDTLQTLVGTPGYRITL
# CAL PDZ FP-1: inhibitors of human CAL PDZ peptide binding | 330,000 compounds, 0.02% hits | inhibition, % at 20 µM | purified CAL PDZ, TMR-peptide fluorescence polarization, 1 h;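 active means highest replicate inhibition of at least 40%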;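 further: plate controls were DMSO neutral control wells for no effect and unlabeled competitor peptide control wells for full effect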
#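 Read-out basis: mP drop reported as inhibition | Assay system: Tagged CAL PDZ protein CerCALP, purified | Benchmarks: Unlabelled peptide for full inhibition, DMSO wells as neutral | Schedule: 1 h incubation at room temperature before polarization reading | Buffer or medium: Sodium phosphate/NaCl buffer pH 7.4 with TCEP, IgG, Thesit | Doses: Single point, 20 µM | Measured by: Fluorescence polarization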
# AI-2 QS modul: modulators of Vibrio harveyi AI-2 quorum sensing system; activity change, % at 7.5 µM; Vibrio harveyi JMH597 AI-2 luminescence/OD600 ratio, 9 h; stronger effect = lower value; strain lacks LuxN and CqsS sensors; 0 = neutral-control median; 300,000 compounds, 0.4% hits; in the data active means activity change below about -75%, passing the limit was not always enough;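 further: luminescence divided by OD600 gain over 9 h not by final OD600 alone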
# ARNT-TACC3 inh: ARNT/TACC3 interaction disruption; Q9Y6A5; AlphaScreen His-ARNT PAS-B/GST-TACC3 binding, luminescence; TACC3 fragment carries E629A point mutation; inhibition, % at 9.99 µM; 390,000 compounds, 0.66% hits; AID 623870;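 active means mean inhibition of replicates at least 50% and at least half of replicates each reaching 50%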;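 further: 0% = complete ARNT plus TACC3 wells and 100% = ARNT alone without TACC3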
# CAL PDZ FP-2: blocks peptide binding to the human CAL PDZ domain. Q9HD26. purified CAL PDZ, TMR-peptide fluorescence polarization, 1 h. inhibition, % at 24.9 µM. 300,000 compounds, 0.92% hits. AID 602252;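 active means mean inhibition of at least 30% with at least half of replicates also reaching 30%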;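 further: 0% = DMSO neutral control and 100% = excess unlabeled competitor peptide PRC23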
# The depositor's hits bear a star; i = inactive; ? = inconclusive; nt = no result given; + = active, no number; ! = not confirmed by another sample. This is a sample that favours compounds with a hit; in the whole collection about 1.7% have one here.
SMILES,Rce1 inhib,CAL PDZ FP-1,AI-2 QS modul,ARNT-TACC3 inh,CAL PDZ FP-2
CCc1ccc(NC(=S)Nn2cnnc2)cc1,i,16,32,-2,63*
C=CCOc1ccccc1C(=O)/C=C1/C(=O)Nc2ccccc21,i,nt,9,12,70*
O=C(C[C@@H]1C[C@H]2c3cc(NC(=O)NC4CCCCC4)ccc3O[C@H]2[C@H](CO)O1)NCc1ccccn1,nt,nt,nt,-46,nt
C/C(CC(=O)Nc1c(C)cc(C)cc1C)=N\NC(=O)OC(C)(C)C,i,-3,3,-22,-2
CC(C)(C)CC(=O)N1CCN(Cc2ccc3c(c2)OCO3)CC1,i,-2,10,-12,38*
CC(C)NC(=O)N1[C@H](CO)[C@H](c2ccccc2)[C@H]1CNC(=O)CN(C)C,nt,nt,nt,-10,nt
c1ccc(-n2c(Cc3cn4ccsc4n3)nnc2N2CCOCC2)cc1,i,-3,22,45*,-3
COc1ccc(/C=C/C(=O)OCC(=O)c2ccc[nH]2)cc1,nt,-1,nt,nt,-5
Cc1cc([N+](=O)[O-])nn1CC(=O)N/N=C/c1ccc(O)cc1O,i,-2,44,71*,-4
CC(=NNC(=S)N1CC2CCC(CC2)C1)c1ccncn1,nt,-1,nt,58*,-3
Cc1noc(C)c1NC(=O)N(C)C[C@H]1Oc2c(NC(=O)c3ccncc3)cccc2C(=O)N([C@@H](C)CO)C[C@@H]1C,nt,nt,nt,0,nt
C[C@@H]1CN([C@@H](C)CO)C(=O)CCCn2cc(nn2)CO[C@@H]1CN(C)Cc1ccc2c(c1)OCO2,nt,nt,nt,0,nt
Cc1ccc2c(CN3CCN(Cc4ccc5c(c4)OCO5)CC3)cc(=O)oc2c1C,+!,-1,11,2,0
CO[C@H]1CN(C)C(=O)c2cc(NC(=O)C3CCCCC3)ccc2OC[C@H](C)N(Cc2cccnc2)C[C@H]1C,nt,nt,nt,-9,nt
C#CCOc1ccc(Br)cc1C(c1c(C)[nH][nH]c1=O)c1c(C)[nH][nH]c1=O,i,1,0,-6,3
Cc1nc(-c2cccnc2)sc1C(=O)Nc1ccc(C(F)(F)F)cc1,i,-3,1,26,7
O=C(Oc1ccc2c(=O)c(Oc3ccc4ccccc4c3)coc2c1)c1ccco1,i,-2,-82*,-17,-1
COc1ccccc1CNC(=O)C1CCC(=O)N1C(C)C (centres undefined),i,1,-9,-7,6
CCN1CCCc2cc(CN(CCN3CCOCC3)C(=S)Nc3ccccc3C)ccc21,i,0,18,-2,17
COc1ccc2c(=O)cc(-c3ccccc3)n(C)c2c1,nt,-4,nt,nt,-1
Cc1cc(NC(=O)CSc2nnc(C)o2)no1,i,-1,38,47*,-5
Cc1cccc(-c2ccc3c(c2)C2CC3CCN2C(=O)OCc2ccccc2)c1 (centres undefined),nt,0,nt,3,-5
Cc1ccc(C)c(S(=O)(=O)N2CCCOC2CNC(=O)C(=O)NCCc2ccco2)c1 (centres undefined),i,1,19,-1,69*
CCC(C)(C)c1ccc(OCCCC[n+]2cccc(C)c2)c(C(C)(C)CC)c1,+,-3,9,10,-4
COC(=O)[C@H](C)N(Cc1ccc(Cl)c(Cl)c1)S(=O)(=O)CCN1CCCC1,nt,-1,nt,2,35*
SMILES,Rce1 inhib,CAL PDZ FP-1,AI-2 QS modul,ARNT-TACC3 inh,CAL PDZ FP-2
CCC(C)NC(=O)CC(c1ccccc1)c1cc(C)ccc1O (centres undefined),i,-1,13,0,34*
Cc1cccc2nc(CSc3nc4ccccc4o3)cn12,i,0,-93*,5,-3
Cc1c(C(=O)N2CCOCC2)c(S(=O)(=O)Nc2cccc(C#N)c2)c(C)n1C,i,0,22,-4,68*
Cc1ccc(C(=O)N[C@H](C(=O)OCc2nnc(-c3ccccc3)o2)C(C)C)cc1,i,0,18,-3,50*
O=C(OCc1ccccc1)N1CCC2CC1c1cc(-c3ccccc3)ccc12 (centres undefined),nt,0,nt,-2,53*
O=C(CSc1cccc2cccnc12)N/N=C/c1ccc(O)cc1,i,-4,14,27,8
COc1cc([N+](=O)[O-])ccc1NC(=O)/C=C/C(=O)O,i,0,15,-2,71*
CCOC(=O)N1CCN(Cc2cc(Cl)c3cccnc3c2O)CC1,i,nt,-78*,nt,nt
CCc1ccc(NC(=S)NCc2cccnc2)cc1,i,1,7,-4,5
COc1cccc(CNc2nc3ccccc3n2C)c1O,i,18,11,-2,44*
CC(C)C(NC(=O)C1(NC(=O)OCc2ccccc2)CCCC1)C(=O)O (centres undefined),nt,-1,nt,-53,nt
Cc1nn(CC(=O)Nc2ccccc2)c(=O)c2ccccc12,i,-1,-88*,27,7
CC12C(=O)N(Cc3ccco3)C(=O)C1C1c3ccccc3C2c2ccccc21 (centres undefined),i,nt,19,-1,103*
COc1ccc(-n2nc(C(=O)NCC(=O)N3CCCCCC3)c3ccccc3c2=O)c(OC)c1,i,-2,15,0,-2
CCN1C(=O)C2C(c3cccc(F)c3)NC(CC)(C(=O)OC)C2C1=O (centres undefined),nt,-1,16,-6,1
COc1ccc(C(=O)OCC(=O)c2c[nH]c3ccccc23)cc1OC,nt,0,nt,-2,-3
O=S(=O)(N[C@@H]1CC[C@@H](CCn2cc(-c3cccnc3)nn2)O[C@H]1CO)c1ccc(F)cc1,nt,nt,nt,3,nt
Cc1cccc(C(=O)NCC(=O)OCC(=O)NC2CCCCCCC2)c1,i,-1,18,-2,9
CCOCCCNC(=O)C1CCC(CNS(=O)(=O)c2cccc3nsnc23)CC1 (centres undefined),nt,-2,nt,-3,0
CN(C)S(=O)(=O)c1cccc(NC(=O)COC(=O)c2ccc([N+](=O)[O-])o2)c1,i,-1,50,64*,-4
CCN(CC)c1ccc(CNc2nc3ccccc3n2CCN2CCCCC2)cc1,i,0,31,20,43*
O=C(Cn1cnc([N+](=O)[O-])n1)N/N=C/c1ccccc1O,i,0,?,75*,0
CC(=O)N1C[C@@H]2[C@H](c3ccccc31)[C@@H](CO)N2S(=O)(=O)c1ccccc1,nt,nt,nt,-11,nt
COc1ccc(CC(=O)NCc2nnc(SCC(=O)Nc3ccccc3)n2C)cc1,i,-2,18,-2,-2
O=S(=O)(NCCC(c1ccc(F)cc1)c1ccco1)c1ccccc1 (centres undefined),i,-3,-13,-4,0
Cc1ccc(/C=N/NC(=O)CSc2nnc(-c3ccccc3)n2-c2ccc(Cl)cc2)o1,i,-1,21,1,70*
